# Shown is part of a subset that was picked to be rich in hits.
# DTT redox prof = compounds producing H2O2 with reducing agent – biochemical, NIH compound library profiling, artefact control for MLSCN library redox annotation, primary screen | hit rate 0.03% among 200,000 | activation, % at 10 µM | DTT-dependent redox cycling H2O2, phenol red/HRP absorbance; 100% = 100 µM peroxide control, 0% = buffer;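 active = activation of at least 50% relative to the plate's high and low controls in the primary single-dose screen; inactive = activation below 50%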;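 also: compound incubated with DTT at 0.8 mM final as the reducing agent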
# L major viab = Leishmania major promastigote growth inhibition, primary screen. Leishmania major promastigotes, resazurin fluorescence viability. inhibition, % at 10 µM. hit rate 9% among 200,000. AID 1063, 2008;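 also: promastigotes grown with compound for 44 hours at 28 °C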
# Diaphorase inh = diaphorase inhibitors and chemical oxidizers, primary screen, counter-screen for diaphorase-coupled primary assays, biochemical, uHTS, resorufin fluorescence | diaphorase resazurin-to-resorufin fluorescence, NADH, 16 min; bacterial (C. kluyveri) enzyme, not human | inhibition, % at 20 µM | hit rate 0.69% among 190,000 | AID 1217, 2008;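 active = primary screen inhibition at 20 µM above a set limit, cut at about 50% in these data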;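 also: plate controls were DMSO with full reaction for no effect and wells lacking NADH for full effect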
#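 Assay system: diaphorase enzyme from Clostridium kluyveri. Quantity: enzyme working solution with 0.14 U/mL diaphorase. Schedule: reaction incubation of 16 min at room temperature. Technique: resorufin fluorescence, excitation 544 nm, emission 590 nm. Controls: No-NADH positive control and DMSO neutral control.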
# Diaphorase act = compounds boosting diaphorase resazurin reduction – biochemical, uHTS, resorufin fluorescence, counter-screen for diaphorase-coupled primary assays, primary screen. activation factor at 20 µM. AID 1229, 2008. hit rate 0.005% among 190,000. Diaphorase/resazurin coupled assay, 16 min; active compounds read high; 1 = vehicle wells, 0 = NADH-free wells;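 active = diaphorase activity raised at least twofold by the compound at 20 µM; inactive = activation factor below 2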
#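 System – purified diaphorase enzyme from Clostridium kluyveri · Input – enzyme 0.07 U/mL final · Also added – final NADH 0.114 mM, resazurin 0.1 mM · Measured by – fluorescence of resorufin, 544 nm excitation, 590 nm emission · Timing – 16 min enzyme reaction, ambient temperature · Measure – resorufin increase flagging diaphorase activators or reducers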
# G6PDH CS = L. mesenteroides G6PDH inhibitors, counter-screen for G6PDH-coupled screening assays, biochemical, Leuconostoc mesenteroides enzyme; inhibition, % at 5 µM; hit rate 0.12% among 200,000; glucose-6-phosphate dehydrogenase [Leuconostoc mesenteroides]; Purified L. mesenteroides G6PDH, diaphorase/resazurin coupled fluorescence, 45 min; AID 1020, 2008
# PfGluPho inh = PfG6PD enzyme inhibitors, primary screen, biochemical, fluorescence intensity, uHTS. glucose-6-phosphate dehydrogenase-6-phosphogluconolactonase (Plasmodium falciparum 3D7). PfGluPho enzyme, NADPH resazurin-diaphorase fluorescence. inhibition, % at 20 µM. hit rate 0.78% among 350,000. AID 504690, 2011;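 active = inhibition reaching at least a set limit at 20 µM in the primary screen, cut at about 59% in these data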;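 also: 0% = DMSO wells with substrate and 100% = DMSO wells lacking glucose-6-phosphate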
# * = called active by the depositor; x = no result given. Rule as the data show it, unless noted: active = inhibition above about 50%; inactive = the rest.
SMILES,DTT redox prof,L major viab,Diaphorase inh,Diaphorase act,G6PDH CS,PfGluPho inh
O=S(=O)(Nc1ccccc1N1CCCC1)c1ccccc1C(F)(F)F,x,x,x,x,x,16.3
COc1ccccc1N1CCN(S(=O)(=O)c2cccs2)CC1,0.3,54.0*,16.1,0.8,4.2,-0.5
COc1ccccc1CN1C[C@@H]2C[C@@H](c3ccc4nsnc4c3)N3CCC[C@@]23C1=O,-1.3,67.4*,10.4,0.9,15.4,12.4
CN(CC(=O)Nc1ccc(S(=O)(=O)N2CCCC2)cc1)CC(=O)Nc1ccc(F)c(F)c1F,0.1,9.0,-5.6,1.1,0.5,3.0
COc1ccc(N(C(=O)CCl)C(C(=O)NCCc2ccccc2)c2cccs2)cc1 (stereo not drawn),2.5,100.4*,0.0,1,-16.6,-10.6
Cc1cc(NCCCn2ccnc2)n2ncc(-c3ccccc3)c2n1,1.3,89.5*,-1.9,1,1.4,11.7
S=C(NCc1ccccc1)NCc1cccc(CNC(=S)NCc2ccccc2)c1,0.5,84.5*,16.9,0.8,-11.4,6.7
COc1ccc(CCNC(=O)CCC(=O)Nc2nnc(C(C)C)s2)cc1OC,0.1,60.3*,10.3,0.9,10.7,-9.6
CCCCN(C)S(=O)(=O)c1cc2c(cc1Br)CCN2C(=O)C1CC1,x,x,x,x,x,0.0
COc1ccc(N2CCN(C(=O)C3CCC(Cn4c(=S)[nH]c5ccccc5c4=O)CC3)CC2)cc1 (stereo not drawn),-3.0,99.3*,17.4,0.8,2.3,-6.0
O=C(C1=C[C@@H](C2CC2)C[C@@H](OCCCCO)O1)N1CCN(Cc2ccccc2)CC1,-1.2,-9.3,23.2,0.8,8.4,-5.6
O=C(Nc1ccccc1)N1N=C(c2cccs2)CC1c1cccs1 (stereo not drawn),-0.3,89.5*,23.0,0.8,17.8,25.6
Clc1ccc(CNC2CCN(Cc3ccccc3)CC2)cc1,x,x,x,x,x,4.1
COc1ccc(Nc2ccccc2N)cc1,-2.4,92.1*,27.8,0.7,2.4,13.4
O=C(CSCc1ccccc1Cl)Nc1c[nH]c(=O)[nH]c1=O,0.4,59.5*,10.8,0.9,15.2,13.6
CC(C)(NC(=O)c1cc(Cl)c2ccccc2c1O)C(=O)O,x,x,x,x,x,-12.4
Cc1nnc(SCC(=O)N(C2CCCCC2)C2CCS(=O)(=O)C2)n1N (stereo not drawn),x,x,x,x,x,-5.9
CCCCC1(C)Nc2ccccc2-c2nc3ccccc3n21 (stereo not drawn),-2.7,73.8*,21.5,0.8,-0.3,33.6
Nc1cc(-c2cccc([N+](=O)[O-])c2)[nH]n1,0.2,-3.0,25.3,0.7,-13.1,3.3
Nc1nc(SCC(=O)Nc2ccccc2)nc2nc3c(cc12)CCCC3,-0.1,66.0*,3.8,1,-4.5,-2.2
CN(CC(=O)Nc1ccc(N2CCOCC2)cc1)C(=O)CSc1ccc(F)cc1,x,x,x,x,x,3.1
Cc1cc(C)cc(NC(=S)N(CCCN2CCN(C)CC2)Cc2cccs2)c1,-0.3,20.4,4.9,1,6.6,9.7
Cc1cccc(NC(=S)NC2CCCCCC2)c1C,0.1,81.7*,18.6,0.8,1.6,0.9
O=C1c2cc(N3CCCC3)c([N+](=O)[O-])cc2C(=O)N1c1ccccc1,0.4,59.8*,9.7,0.9,2.4,-3.1
CCc1nc(SCC(=O)NC2CC2)c2c(C)c(C)sc2n1,x,x,x,x,x,8.2
SMILES,DTT redox prof,L major viab,Diaphorase inh,Diaphorase act,G6PDH CS,PfGluPho inh
Cc1nccn1S(=O)(=O)c1ccc(Br)cc1Br,-0.1,85.9*,5.2,0.9,2.8,6.1
O=C(c1ccccc1Oc1ccc(C(F)(F)F)cc1[N+](=O)[O-])N1CCOCC1,0.3,-0.5,9.6,0.9,3.9,26.8
Cc1ccc2cc(CN(CC3CCCO3)C(=S)Nc3ccccc3)c(=O)[nH]c2c1C (stereo not drawn),0.6,67.0*,9.3,0.9,-10.9,7.0
CC(C)(C)CC(C)(C)NCC(O)COc1ccc2c(c1)CCC2 (stereo not drawn),-5.3,100.4*,x,x,x,0.3
CC1CC(C)CN(CC(O)COc2ccc3c(c2)CCC3)C1 (stereo not drawn),-0.4,88.8*,4.9,1,7.9,5.4
O=C(C1=COCCO1)N(Cc1nnc(-c2ccccc2Cl)o1)C1CC1,x,x,x,x,x,4.2
CS(=O)(=O)Cc1cc(N2CCCC2)nc(-c2ccccc2)n1,-1.7,60.9*,3.6,1,1.5,5.2
CC(C)(CO)NCC(O)COc1ccc2c(c1)CCC2 (stereo not drawn),-0.2,6.7,6.7,0.9,-2.2,-2.9
COC(=O)c1ccc(=O)n(Cc2ccc3c(c2)OCO3)c1,-0.2,-0.8,15.3,0.8,1.6,-9.8
CCOC(=O)N1CCN(CC(O)COCc2ccc(Cl)cc2)CC1 (stereo not drawn),-0.8,92.8*,0.0,1,13.8,-4.3
Cc1ccc(NC(=O)c2cc3c(s2)CCCC3)cc1S(=O)(=O)Nc1ccccc1Cl,0.4,18.7,11.5,0.9,-40.1,-42.9
CC(C)(C)c1ccc(OCCCC(=O)Nc2ccc(S(N)(=O)=O)cc2)cc1,-10.0,73.2*,10.7,0.9,-1.7,-15.9
CC(C)c1ccc(/C=N/Nc2cc(N3CCOCC3)nc(N3CCOCC3)n2)cc1,-0.1,15.4,63.0*,0.4,24.3,22.0
O=C(CCN1CCN(c2ccccc2F)CC1)c1ccc(Br)cc1,-2.0,83.3*,4.1,1,4.4,30.5
COc1ccccc1N1CCN(C(CNC(=O)C2CCCCC2)c2cccnc2)CC1 (stereo not drawn),-0.3,51.0*,13.0,0.9,-13.5,6.4
OC(CNCCc1ccc(C(F)(F)F)cc1)COc1ccc2ccccc2c1 (stereo not drawn),0.3,99.0*,-22.8,1.2,-0.7,25.6
COc1ccc(C(C(=O)NC2CCCC2)N(CCO)C(=O)Cn2nnc(-c3ccc(C)o3)n2)cc1OC (stereo not drawn),x,x,x,x,x,-8.2
Cc1nnc(SC(C)C(=O)Nc2ccc(Cl)cn2)n1Cc1ccccc1 (stereo not drawn),-0.7,-0.8,25.8,0.7,4.2,4.2
O=C1C2C3C=CC(C3=C(c3ccccc3)c3ccccc3)C2C(=O)N1CCO (stereo not drawn),0.2,97.6*,25.5,0.7,1.7,-3.0
COc1ccc2nc(N=Nc3ccc(O)c4ccccc34)sc2c1,2.8,97.9*,-14.3,1.1,12.8,-5.9
